Laboratory results as given in paper PMC7722202 (Angewandte Chemie (International ed. in English), 2020).

What was measured:
HeLa cells [1] = test: Mitochondrial membrane potential with JC-1 probe, live-cell confocal microscopy; type: cell-based, human; settings: 2 μM JC-1 probe, excitation 488 nm, NP5 after 30 min incubation
Summary of the method: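 Live HeLa cells were exposed to the test peptide materials for set times, then stained with 2 μM JC-1 followed by Hoechst 33342 before imaging. Confocal microscopy, both channels excited at 488 nm: monomer green at 510–550 nm, J-aggregate red at 585–649 nm; nuclei at ex 405/em 420–480 nm. Green and red fluorescence were compared. CCCP was run alongside.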

HeLa cells [2] = type: cell-based, human
[3] = Hydrodynamic diameter by dynamic light scattering; type: physicochemical; settings: DLS; nanoparticles via photo-PISA at solids content of 15 wt.%

| Substance | red fluorescence of JC-1 J-aggregates (mitochondrial membrane potential) (HeLa cells [1]) | cytotoxicity in HeLa cells (HeLa cells [2]) | Dh (hydrodynamic diameter) [3] |
| --- | --- | --- | --- |
| poly[(KLAAm10-co-DMA10)-b-(DAAm280-co-DMA120)] [NP5] | almost no red emission |  |  |
| poly[(KLAAm10-co-DMA30)-b-(DAAm280-co-DMA120)] [NP3] |  | dose-dependent cytotoxicity | 105 nm |
